Screening data from PubChem BioAssay.
An excerpt weighted towards active compounds, which were near 1.3% of everything screened.
NR2E3 ag-1: inhibitors of NR2E3-RetCOR corepressor binding, primary screen, NR2E3 agonist project, biochemical, TR-FRET, GST-NR2E3, biotin-RetCOR | Photoreceptor-specific nuclear receptor (Homo sapiens), Q9Y5X4 | 1536-well | inhibition of corepressor binding, % at 4.78 µM | 320,000 tested, 0.12% active;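 active = percent inhibition above the cutoff of mean plus 3 SD of all tested compounds, set per screening campaign, cut at about 20% in these data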
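System: GST-tagged NR2E3 plus biotinylated RetCOR corepressor; Buffer or medium: pH 7.5 Tris-based buffer; Probe or stimulus: RetCOR corepressor, biotinylated, 7 nM; Doses: compound at 4.8 µM, single dose; Schedule: 5 h incubation at 4 °C; Technique: time-resolved FRET; Evaluation: percent inhibition of TR-FRET ratio; Replication: one well per compound, singlicate testing.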
GASC-1 inh: inhibitors of GASC-1 histone demethylase, primary screen, biochemical, fluorescence, DELFIA europium; Lysine-specific demethylase 4C (Homo sapiens), Q9H3R0; GST-JMJD2C(1-420) H3K9me3 demethylation; inhibition, % at 2.35 µM; 330,000 tested, 0.069% active; AID 2099, 2009;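 active = more than half of a compound's replicate wells show inhibition beyond 50%, single wells judged on their own value; inconclusive = some, but no more than half, of replicates pass 50% inhibition; inactive = no replicate passes 50% inhibition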;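 note: signal counts dimethyl H3K9 product captured on neutravidin plate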
Target sequence (Q9H3R0 1-420 limits assumed): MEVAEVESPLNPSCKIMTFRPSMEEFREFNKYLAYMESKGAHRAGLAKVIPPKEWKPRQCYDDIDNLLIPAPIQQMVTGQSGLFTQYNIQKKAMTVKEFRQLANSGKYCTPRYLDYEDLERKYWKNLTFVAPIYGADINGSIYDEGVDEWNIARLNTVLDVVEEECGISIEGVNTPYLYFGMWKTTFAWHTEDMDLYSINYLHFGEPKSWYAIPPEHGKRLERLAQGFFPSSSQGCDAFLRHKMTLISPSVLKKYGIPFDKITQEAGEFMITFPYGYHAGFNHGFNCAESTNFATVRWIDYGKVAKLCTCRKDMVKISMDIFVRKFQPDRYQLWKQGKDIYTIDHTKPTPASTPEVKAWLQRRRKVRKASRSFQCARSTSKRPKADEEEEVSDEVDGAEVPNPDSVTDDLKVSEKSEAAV
NR2E3 ag-2: NR2E3 agonists in two-hybrid cells, primary screen, cell-based, luminescence, CHO-S, Gal4-NCOR/VP16-NR2E3 | inhibition of corepressor binding, % at 3.98 µM | Photoreceptor-specific nuclear receptor (Homo sapiens), Q9Y5X4 | luciferase | 360,000 tested, 0.35% active | AID 602229, 2012;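 active = inhibition above the mean of all tested compounds plus 3 SD, cut at about 70% in these data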;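 note: higher means lower luciferase signal from less NR2E3 corepressor binding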
PGE2 EP2 inh: human EP2 receptor antagonists, primary screen, TR-FRET cAMP, C6 glioma cells | Prostaglandin E2 receptor EP2 subtype (Homo sapiens), P43116 | C6 glioma cells expressing human EP2; cells stimulated with saturating PGE2 | inhibition, % at 25 µM | 260,000 tested, 0.52% active;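 active = percent inhibition above 40 after rounding to a whole number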;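 note: rat C6 glioma host cells with rolipram phosphodiesterase inhibitor present; the protocol text gives 20 µM as final concentration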
EP2 modulator: EP2 receptor modulators, cAMP readout, primary screen, cell-based, HTRF cAMP, PGE2 stimulation; Prostaglandin E2 receptor EP2 subtype (Homo sapiens), P43116; EP2-expressing cells, cAMP HTRF FRET, PGE2 co-stimulation; induction, % at 25 µM; 260,000 tested, 0.83% active; AID 940, 2007;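 active = compounds whose cAMP rise, as percent of the full-agonist control response, exceeds 60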;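 note: rat C6 glioma line stably carrying human EP2 under a CMV promoter; the protocol text gives 20 µM as final concentration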
Furin inh: human furin inhibitors, primary screen, biochemical, fluorescence intensity; inhibition, % at 20 µM or 30 µM; purified furin, fluorogenic substrate cleavage; 220,000 tested, 0.061% active; AID 463115, 2010; P09958; in the data active = inhibition above about 25%
NR2E3 ag conf: NR2E3 agonist confirmation in cells, cell-based, luminescence, CHO-S two-hybrid | shares compounds with NR2E3 ag-2 | CHO-S mammalian two-hybrid NR2E3-NCOR, luciferase luminescence | inhibition, % at 3.98 µM | 2,300 tested, 51% active | AID 624378, 2012;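 active = average inhibition above a cutoff equal to the mean inhibition of all tested compounds plus one SD, cut at about 70% in these data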
VP16 counter: GAL4-VP16 reporter modulators, confirmation, counter-screen for NR2E3 agonist project, cell-based, luminescence, CHO-S, high throughput. CHO-S GAL4-VP16 luciferase reporter. shares compounds with NR2E3 ag-2. 2,300 tested, 29% active. AID 624379, 2012. inhibition, % at 3.98 µM;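 active = mean inhibition above a cutoff equal to the average over all tested compounds plus one standard deviation, cut at about 70% in these data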;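 note: luciferase from a UAS reporter driven by GAL4-VP16 transactivation; higher means less reporter light so more repression of VP16 activity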
A number is an active result; i = inactive; ? = inconclusive; nt = not tested or not shown.

SMILES	NR2E3 ag-1	GASC-1 inh	NR2E3 ag-2	PGE2 EP2 inh	EP2 modulator	Furin inh	NR2E3 ag conf	VP16 counter
CSc1ccc(S(=O)(=O)Nc2ccc(N3CCOCC3)c(Cl)c2)cc1	i	i	i	i	i	i	i	i
CC(=O)Nc1ccc(C(=O)Nc2nnc(C(C)C)s2)cc1	nt	nt	nt	i	i	nt	nt	nt
CCCc1cc(=O)[nH]c(Nc2ccc(N3CCCCC3)cc2)n1	i	i	i	i	i	i	nt	nt
Cc1cc(CN(C)C(=O)c2cc(COc3ccc4ncccc4c3)on2)on1	i	i	i	i	i	i	73	i
Cc1ccc(C(=O)Sc2cccccc2=O)cc1	i	i	101	nt	nt	nt	i	i
COc1ccc2c(c1)cc(C)c1nnc(SCC(N)=O)n12	nt	nt	nt	i	i	nt	nt	nt
COc1ccc2[nH]c(=O)c(CN(CCO)Cc3nnnn3Cc3ccco3)cc2c1	nt	nt	nt	i	i	nt	nt	nt
OC[C@@H]1CN(Cc2ccc(-c3ccccc3)cc2)C[C@H](n2cnc3c(NCc4ccco4)ncnc32)O1	nt	nt	i	nt	nt	nt	75	i
O=c1[nH]c2cc3c(cc2cc1CN(CC1COCCO1)S(=O)(=O)c1ccc(F)cc1)OCCO3 (stereo unspecified)	nt	nt	nt	i	i	nt	nt	nt
CNC(=S)NN=C(C)CCCC(C)=NNC(=S)NC	nt	nt	i	nt	nt	nt	i	i
CC(C)(C)c1ccc(-n2ncc3c2CCCC3NC(=O)CCN2CCCCC2=O)cc1 (stereo unspecified)	i	i	i	nt	nt	nt	i	i
COC1(OC)C(/C=C/c2ccc(C)cc2)C(C#N)(C#N)C1(OC)OC (stereo unspecified)	i	i	77	i	i	i	i	i
CC(=O)Nc1ccc(Nc2cc(C)nc3c(-c4ccccc4)cnn23)cc1	i	i	i	i	i	i	i	i
Cc1nnsc1C(=O)NC1CCCc2c1cnn2-c1ccc(C(C)(C)C)cc1 (stereo unspecified)	i	i	93	nt	nt	nt	78	75
N#Cc1c(-c2ccncc2)c2c([nH]c1=S)CCCC2	i	i	i	i	i	i	nt	nt
O=C1NC(=S)S/C1=C\c1cc(Cl)ccc1Cl	nt	nt	81	nt	nt	nt	99	i
O=[N+]([O-])c1ccc2c(c1)ncn2-c1ccccc1	i	i	i	i	i	i	nt	nt
CN(C)c1nc(=NCc2ccco2)ss1	i	i	76	i	i	i	i	i
Nc1nc(Cl)nc2c1ncn2[C@H]1C[C@H](O)[C@@H](CO)O1	i	i	i	i	i	i	nt	nt
Cc1cccc(CCNS(=O)(=O)c2ccc3c(c2)NC(=O)C(C)S3)c1 (stereo unspecified)	i	i	i	nt	nt	nt	i	i
CC1CCN(c2nc3c(c(=O)[nH]2)CN(Cc2ccc(F)cc2)CC3)CC1	nt	nt	nt	i	i	nt	nt	nt
O=C(Nc1ccc(Cl)cc1)c1cc2c(cc1O)[nH]c1ccccc12	i	i	101	i	i	i	99	90
Cc1cc(/C=N/n2cnnc2)c(C)n1-c1ccc(OCc2ccc(Cl)cc2Cl)cc1	i	i	111	i	i	i	98	89
Cc1sc2ncnc(NCC3COc4ccccc4O3)c2c1C (stereo unspecified)	i	i	92	i	i	i	97	89
C=CCn1c(SCC(=O)c2ccc(F)cc2)nc2sc(C)cc2c1=O	nt	nt	nt	i	i	nt	nt	nt
SMILES	NR2E3 ag-1	GASC-1 inh	NR2E3 ag-2	PGE2 EP2 inh	EP2 modulator	Furin inh	NR2E3 ag conf	VP16 counter
Cn1cc(CNCc2ccc(OC(F)(F)F)cc2)c(-c2ccc3c(c2)OCCO3)n1	i	i	76	i	i	i	90	79
COC(=O)c1sc(-c2ccc(C(C)(C)C)cc2)cc1NC(=O)c1ccccc1C(=O)O	i	i	i	i	i	i	nt	nt
O=[N+]([O-])c1ccc2c(c1)ncn2CCc1ccccc1	nt	i	76	nt	nt	nt	i	i
Cc1ccc(C2=Nc3ccccc3N=C(c3ccco3)C2)c(O)c1	i	i	i	i	i	i	nt	nt
CC(C)(Oc1ccc(Cl)cc1)C(=O)N1CCCCC1	nt	nt	nt	i	i	nt	nt	nt
Cc1ccc(CN(CCCn2ccnc2)Cc2ccccc2O)o1	nt	nt	nt	i	i	nt	nt	nt
COc1ccc(-c2nn(C)c3sc(C(=O)NCc4ccco4)cc23)cc1OC	i	i	i	i	i	i	nt	nt
Cc1nn(Cc2ccc(Cl)c(Cl)c2)c(C)c1NC(=O)c1sc2ccccc2c1Cl	i	i	i	i	i	i	i	i
O=C(NCC(=O)N(Cc1ccco1)C(C(=O)NC1CCCC1)c1ccccc1)c1ccco1 (stereo unspecified)	nt	nt	nt	i	i	nt	nt	nt
Cc1ccc(C)c(S(=O)(=O)Nc2cc3c4c(c2)CCC(=O)N4CCC3)c1	i	i	i	nt	nt	nt	i	i
Cc1cc(/C=N/n2cnnc2)c(C)n1-c1ccc(Cl)cc1	i	i	i	i	i	i	nt	nt
CCCOC(=O)C1=C(C)NC2=C(C(=O)CCC2)C1c1ccc(OC)c(OC)c1 (stereo unspecified)	nt	nt	nt	i	i	nt	nt	nt
CCCc1nn(CC(=O)NCc2ccc(C)o2)c(=O)c2cc3ccsc3n12	nt	nt	nt	nt	i	nt	nt	nt
COc1ccc(CNS(=O)(=O)c2ccc3c(c2)CC(C)N3C(=O)C2CC2)cc1 (stereo unspecified)	i	i	95	nt	nt	nt	89	75
CN(C)c1ccc(C(=O)NCCc2nc(-c3ccncc3)n[nH]2)cc1	nt	nt	nt	i	i	nt	nt	nt
Cc1cccc(N2CCN(S(=O)(=O)c3ccc4c(c3)NC(=O)C(C)S4)CC2)c1C (stereo unspecified)	i	i	i	nt	nt	nt	i	i
CN(C)C(CNC(=O)C1Oc2ccccc2O1)c1ccc2c(c1)OCO2 (stereo unspecified)	nt	nt	nt	i	i	nt	nt	nt
Cc1nc(C)c(C(=O)NNS(=O)(=O)c2ccc3ccccc3c2)s1	i	i	i	i	i	i	82	76
CCn1c(=O)c(C)nn2c3ccccc3nc12	i	i	i	i	i	i	nt	nt
O=C(c1cc(COc2ccc3ncccc3c2)on1)N1CCC(O)CC1	i	i	i	i	i	i	nt	nt
COc1ccc(-c2nsc3c(N4CCCCC4)ncnc23)cc1	i	i	i	i	i	i	i	i
